Paper PMC3889518 (European Journal of Clinical Pharmacology, 2013)
Entries after “also recorded” stand apart in the source; their conditions may differ.

How the values were obtained:
[1] = high first-pass effect; cited from earlier work
OATP1B1 = settings: co-administration of cyclosporin, inhibitor of OATP1B1; cited from earlier work
[2] = multiple oxidative and reductive pathways, including CYP3A4, CYP2C19 and CYP2B6; ref ChemoCentryx, data on file; cited from earlier work
[3] = read-out: maximum observed concentration [Cmax] range; likely therapeutic plasma concentrations; ref ChemoCentryx, data on file; cited from earlier work
OAT1 = settings: ref ChemoCentryx and GlaxoSmithKline, data on file; cited from earlier work
[4] = oral administration 250 to 1,000 mg; cited from earlier work
[5] = ref ChemoCentryx, data on file; cited from earlier work
CYP2C19 = CYP2C19 (Homo sapiens, UniProt P33261); assay type: in vivo; settings: repeat dosing of vercirnon 500 mg BID, omeprazole probe, healthy subjects
[6] = tested on: human p-glycoprotein transporter protein; settings: ref ChemoCentryx, data on file; cited from earlier work
CYP3A4 [7] = biological target: CYP3A4 (Homo sapiens, UniProt P08684); assay type: in vivo; settings: repeat dosing of vercirnon 500 mg BID, midazolam probe, healthy subjects
[8] = Safety and tolerability in healthy subjects; assay type: in vivo, human
CYP2C8 [9] = biological target: T1, CYP2C8 (Homo sapiens, UniProt P10632); assay type: in vivo; settings: repeat dosing of vercirnon 500 mg BID, pioglitazone probe, healthy subjects
T1 sequence (P10632 1-490): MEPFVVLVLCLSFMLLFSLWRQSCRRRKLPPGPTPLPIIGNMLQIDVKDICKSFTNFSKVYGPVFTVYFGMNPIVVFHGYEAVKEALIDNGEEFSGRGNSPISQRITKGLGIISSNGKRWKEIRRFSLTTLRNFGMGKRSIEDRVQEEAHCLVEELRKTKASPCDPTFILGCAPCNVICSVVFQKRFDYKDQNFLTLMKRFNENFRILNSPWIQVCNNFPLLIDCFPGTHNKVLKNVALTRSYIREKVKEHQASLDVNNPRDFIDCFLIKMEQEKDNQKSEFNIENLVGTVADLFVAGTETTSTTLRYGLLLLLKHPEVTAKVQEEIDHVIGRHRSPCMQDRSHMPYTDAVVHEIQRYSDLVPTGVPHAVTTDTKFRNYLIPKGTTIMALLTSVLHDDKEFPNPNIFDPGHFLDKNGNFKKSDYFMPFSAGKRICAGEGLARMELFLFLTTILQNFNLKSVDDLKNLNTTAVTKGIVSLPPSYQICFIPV

[10] = tested on: breast cancer resistant protein (BCRP); settings: ref ChemoCentryx and GlaxoSmithKline, data on file; cited from earlier work
OAT3 = settings: ref ChemoCentryx and GlaxoSmithKline, data on file; cited from earlier work
BCRP and OATP1B1 = assay type: in vivo, human; settings: repeat dosing of vercirnon 500 mg BID, rosuvastatin probe, healthy subjects
Procedure, shortened: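 Open-label, single-sequence study in 24 healthy adults aged 18–55. Rosuvastatin 10 mg oral tablet was given alone on day 4 and again on day 14 with vercirnon 500 mg BID after meals (days 5–14). Dosing was 30 min after breakfast with 240 mL water. Serial plasma samples were taken over 48 h. Non-compartmental AUC0–∞ was loge-transformed and analysed in a mixed-effects model (treatment fixed, subject random), giving a geometric LS mean ratio with 90% CI.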

[11] = assay type: in vivo, human; settings: day 10 compared with day 5, vercirnon 500 mg BID
Procedure, shortened: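 Vercirnon 500 mg BID, taken after meals, starting study day 5. Six volunteers had serial plasma sampling over 24 h on days 5 and 10 for vercirnon and two metabolites. Non-compartmental AUC0–τ, Cmax and tmax were determined. Accumulation ratio for AUC0–τ and Cmax compared day 10 with day 5. Metabolite:parent AUC0–τ ratios were molar. Steady state was tested on day 6–11 troughs from all 24 subjects by the 90% CI of the regression slope.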

[12] = ref ChemoCentryx, data on file; cited from earlier work; remark: listed apart in the source
OAT1B1 = settings: ref ChemoCentryx and GlaxoSmithKline, data on file; cited from earlier work
CYP2C8 [13] = settings: cited from earlier work
CYP3A4 [14] = settings: co-administration with ketoconazole, strong inhibitor of CYP3A4; cited from earlier work
CYP2C8 [15] = settings: strong inhibitor of CYP2C8; cited from earlier work

Sequence of CYP2C19 (P33261 whole entry): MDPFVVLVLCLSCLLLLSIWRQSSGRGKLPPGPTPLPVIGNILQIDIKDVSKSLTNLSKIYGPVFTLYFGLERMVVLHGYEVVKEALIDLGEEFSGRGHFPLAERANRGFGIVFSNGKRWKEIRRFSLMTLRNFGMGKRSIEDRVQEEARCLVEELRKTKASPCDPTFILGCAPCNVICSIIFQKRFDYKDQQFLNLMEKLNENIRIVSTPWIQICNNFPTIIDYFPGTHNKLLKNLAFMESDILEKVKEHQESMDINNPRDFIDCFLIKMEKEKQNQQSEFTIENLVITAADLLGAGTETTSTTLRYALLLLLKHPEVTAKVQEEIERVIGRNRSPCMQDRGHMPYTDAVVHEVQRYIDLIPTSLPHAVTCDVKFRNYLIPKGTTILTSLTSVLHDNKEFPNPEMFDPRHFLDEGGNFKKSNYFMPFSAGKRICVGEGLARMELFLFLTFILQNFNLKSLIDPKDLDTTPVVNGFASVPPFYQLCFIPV
Sequence of CYP3A4 (Homo sapiens, UniProt P08684) (P08684 whole entry): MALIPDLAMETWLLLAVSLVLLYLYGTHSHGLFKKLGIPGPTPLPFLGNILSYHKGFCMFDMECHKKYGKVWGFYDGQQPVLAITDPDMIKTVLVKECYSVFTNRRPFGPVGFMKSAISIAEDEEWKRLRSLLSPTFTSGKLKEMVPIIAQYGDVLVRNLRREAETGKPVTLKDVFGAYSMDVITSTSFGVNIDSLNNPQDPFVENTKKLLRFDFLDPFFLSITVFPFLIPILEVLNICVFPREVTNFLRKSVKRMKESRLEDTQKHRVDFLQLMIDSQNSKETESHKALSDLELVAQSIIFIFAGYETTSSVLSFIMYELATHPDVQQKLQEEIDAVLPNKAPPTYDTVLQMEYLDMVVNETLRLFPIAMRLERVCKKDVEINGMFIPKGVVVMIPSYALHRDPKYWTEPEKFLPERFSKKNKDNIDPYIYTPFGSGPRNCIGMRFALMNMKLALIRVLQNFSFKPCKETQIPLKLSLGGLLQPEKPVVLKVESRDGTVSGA

CC(C)c1nc(N(C)S(C)(=O)=O)nc(-c2ccc(F)cc2)c1/C=C/[C@@H](O)C[C@@H](O)CC(=O)O [Rosuvastatin]
bioavailability [1]: ~20%
Increase of rosuvastatin AUC (OATP1B1): 7 fold

CC(C)(C)c1ccc(S(=O)(=O)Nc2ccc(Cl)cc2C(=O)c2cc[n+]([O-])cc2)cc1 [Vercirnon]
Metabolism [2]: extensively metabolised
Cmax [3]: 3 to 5 µM
Inhibition of OAT1 in vitro (OAT1): can inhibit
time to maximum concentration (tmax) [4]: 3 to 4 h
protein bound [5]: > 90%
Effect on CYP2C19 enzyme activity (CYP2C19): no clinically significant effect
Substrate for human p-glycoprotein transporter protein or other transport proteins [6]: unlikely to be a substrate
Effect on CYP3A4 enzyme activity (CYP3A4 [7]): no clinically significant effect
Tolerability ([8]; 24 healthy subjects, all treatments over 14 days, vercirnon 500 mg BID): well tolerated
Effect on CYP2C8 enzyme activity (CYP2C8 [9]): no clinically significant effect
Inhibition of BCRP in vitro [10]: can inhibit
Inhibition of OAT3 in vitro (OAT3): can inhibit
Effect on BCRP or OATP1B1 transporter activity (BCRP and OATP1B1): no clinically significant effect
Average accumulation in terms of AUC0–τ [11]: 14%
Average accumulation in terms of Cmax [11]: 3%
Permeability [12]: passively permeable
Inhibition of OAT1B1 in vitro (OAT1B1): has the potential to inhibit; also recorded: can inhibit

CCc1ccc(CCOc2ccc(CC3SC(=O)NC3=O)cc2)nc1 (stereo not drawn) [Pioglitazone]
Increase of pioglitazone AUC (CYP2C8 [13]; co-administration with gemfibrozil): 3.4 fold
Decrease of exposure (AUC) of pioglitazone (CYP2C8 [13]; co-administration with rifampin, inducer of CYP2C8): 54%
Increase of pioglitazone (CYP3A4 [14]): 34%

Cc1ncc2n1-c1ccc(Cl)cc1C(c1ccccc1F)=NC2 [Midazolam, reference compound]
Somnolence, number of subjects reporting ([8]; of 24 subjects, on 19 occasions, midazolam alone or midazolam + vercirnon): 13 subjects

Cc1ccc(C)c(OCCCC(C)(C)C(=O)O)c1 [gemfibrozil]
Ki (CYP2C8 [15]): 69 to 75 µM
